Experimental data published in ChEMBL document CHEMBL3297719, “Hybrid dopamine uptake blocker-serotonin releaser ligands: a new twist on transporter-focused therapeutics” (ACS Med Chem Lett, 2014).
Calls of active or inactive are those of the source. The calls are words filed in the database; no cut-off is given here.

How the values were obtained:
[1] = molecular target: T1, Sodium-dependent serotonin transporter (Rattus norvegicus, UniProt P31652); assay: Induction of SERT-mediated serotonin release in rat synaptosomes; assay type: subcellular, Brain
T1 sequence (P31652 whole entry): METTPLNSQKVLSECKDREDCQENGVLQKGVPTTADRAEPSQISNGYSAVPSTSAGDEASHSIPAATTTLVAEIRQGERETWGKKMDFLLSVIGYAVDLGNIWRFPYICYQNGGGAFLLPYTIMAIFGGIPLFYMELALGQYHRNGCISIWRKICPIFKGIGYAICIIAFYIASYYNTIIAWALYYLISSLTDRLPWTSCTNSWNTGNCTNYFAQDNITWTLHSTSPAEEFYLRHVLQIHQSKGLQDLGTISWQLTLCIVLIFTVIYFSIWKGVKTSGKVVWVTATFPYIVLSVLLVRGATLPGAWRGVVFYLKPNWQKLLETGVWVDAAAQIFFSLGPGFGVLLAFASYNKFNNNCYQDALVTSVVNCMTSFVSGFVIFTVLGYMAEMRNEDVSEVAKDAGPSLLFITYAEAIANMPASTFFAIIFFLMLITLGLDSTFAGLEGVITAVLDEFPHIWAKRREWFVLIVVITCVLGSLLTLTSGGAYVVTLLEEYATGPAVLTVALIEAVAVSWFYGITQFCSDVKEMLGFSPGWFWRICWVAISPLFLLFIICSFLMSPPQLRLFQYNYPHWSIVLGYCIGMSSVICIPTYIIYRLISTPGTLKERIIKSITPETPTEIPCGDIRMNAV
Summary of the method: (§1)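 Synaptosomes prepared from rat brain homogenate. Each compound was run in both the release assay and the uptake-inhibition assay to classify it as a releasing substrate or an uptake inhibitor. Dose-response curves were then completed only for the assigned activity. Values are means ± SD from N = 3 experiments, each performed in triplicate.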

[2] = molecular target: Transporter (Rattus norvegicus) (UniProt Q63380); assay: Inhibition of NET-mediated norepinephrine uptake in rat synaptosomes; assay type: subcellular; conditions: Brain; summary of the method: as §1
Chain of Transporter (Rattus norvegicus) (Q63380 as listed by the source): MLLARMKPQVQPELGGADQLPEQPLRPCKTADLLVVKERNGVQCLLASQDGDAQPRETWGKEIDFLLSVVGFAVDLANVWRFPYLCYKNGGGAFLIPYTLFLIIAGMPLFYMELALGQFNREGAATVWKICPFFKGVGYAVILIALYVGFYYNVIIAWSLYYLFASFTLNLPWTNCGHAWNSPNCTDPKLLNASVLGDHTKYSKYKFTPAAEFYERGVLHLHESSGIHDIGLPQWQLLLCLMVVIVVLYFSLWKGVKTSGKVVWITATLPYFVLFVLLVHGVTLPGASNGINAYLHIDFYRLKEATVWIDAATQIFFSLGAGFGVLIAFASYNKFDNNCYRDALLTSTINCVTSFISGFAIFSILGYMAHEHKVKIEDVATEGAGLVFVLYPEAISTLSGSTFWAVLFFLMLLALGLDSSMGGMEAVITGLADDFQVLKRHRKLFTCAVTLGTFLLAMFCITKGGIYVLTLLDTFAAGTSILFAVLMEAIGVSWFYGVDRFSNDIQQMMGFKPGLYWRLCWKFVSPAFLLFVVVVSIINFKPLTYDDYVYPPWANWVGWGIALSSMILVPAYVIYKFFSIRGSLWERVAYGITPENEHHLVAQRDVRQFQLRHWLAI

[3] = molecular target: Transporter (Rattus norvegicus) (UniProt Q63380); assay: Induction of NET-mediated norepinephrine release in rat synaptosomes; assay type: subcellular; conditions: Brain; summary of the method: as §1
[4] = molecular target: 5-hydroxytryptamine receptor 2A (Homo sapiens) (UniProt P28223); assay: Agonist activity at human 5HT2A expressed in HEK293 cells at 10 uM by calcium mobilization assay; assay type: functional, cell-based
Chain of 5-hydroxytryptamine receptor 2A (Homo sapiens) (P28223 whole entry): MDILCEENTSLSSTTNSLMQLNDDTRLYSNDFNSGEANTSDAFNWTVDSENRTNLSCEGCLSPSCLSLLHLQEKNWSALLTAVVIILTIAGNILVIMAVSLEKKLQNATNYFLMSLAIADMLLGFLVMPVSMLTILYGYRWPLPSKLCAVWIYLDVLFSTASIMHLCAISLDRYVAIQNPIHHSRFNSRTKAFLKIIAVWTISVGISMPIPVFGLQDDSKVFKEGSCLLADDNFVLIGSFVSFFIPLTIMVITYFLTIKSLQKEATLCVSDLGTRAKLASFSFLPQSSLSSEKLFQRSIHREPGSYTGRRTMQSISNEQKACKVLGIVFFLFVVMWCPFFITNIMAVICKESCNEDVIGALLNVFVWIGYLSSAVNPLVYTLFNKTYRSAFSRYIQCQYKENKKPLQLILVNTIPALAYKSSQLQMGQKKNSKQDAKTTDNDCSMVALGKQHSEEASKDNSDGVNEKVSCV

[5] = molecular target: 5-hydroxytryptamine receptor 2B (Homo sapiens) (UniProt P41595); assay: Agonist activity at human 5HT2B expressed in HEK293 cells at 10 uM by calcium mobilization assay; assay type: functional, cell-based
Chain of 5-hydroxytryptamine receptor 2B (Homo sapiens) (P41595 whole entry): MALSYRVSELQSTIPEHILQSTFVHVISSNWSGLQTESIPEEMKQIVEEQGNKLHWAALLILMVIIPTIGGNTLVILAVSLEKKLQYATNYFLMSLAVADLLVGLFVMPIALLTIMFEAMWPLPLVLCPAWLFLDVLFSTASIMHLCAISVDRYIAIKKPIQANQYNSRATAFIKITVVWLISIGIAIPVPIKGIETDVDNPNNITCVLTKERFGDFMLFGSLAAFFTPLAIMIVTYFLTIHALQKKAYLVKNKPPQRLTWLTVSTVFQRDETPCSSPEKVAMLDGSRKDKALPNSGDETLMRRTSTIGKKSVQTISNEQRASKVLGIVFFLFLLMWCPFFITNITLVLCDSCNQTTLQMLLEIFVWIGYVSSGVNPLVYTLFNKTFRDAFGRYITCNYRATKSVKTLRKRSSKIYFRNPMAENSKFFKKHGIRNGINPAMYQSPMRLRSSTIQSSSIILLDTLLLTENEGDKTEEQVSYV

[6] = molecular target: 5-hydroxytryptamine receptor 2B (Homo sapiens) (UniProt P41595); assay: Agonist activity at human 5HT2C expressed in HEK293 cells at 10 uM by calcium mobilization assay; assay type: functional, cell-based
[7] = molecular target: T2, 5-hydroxytryptamine receptor 1A (Homo sapiens) (UniProt P08908); assay: Agonist activity at human 5HT1A expressed in CHO cells coexpressing Galpha16 at 10 uM by calcium mobilization assay; assay type: functional, cell-based
T2 sequence (whole entry): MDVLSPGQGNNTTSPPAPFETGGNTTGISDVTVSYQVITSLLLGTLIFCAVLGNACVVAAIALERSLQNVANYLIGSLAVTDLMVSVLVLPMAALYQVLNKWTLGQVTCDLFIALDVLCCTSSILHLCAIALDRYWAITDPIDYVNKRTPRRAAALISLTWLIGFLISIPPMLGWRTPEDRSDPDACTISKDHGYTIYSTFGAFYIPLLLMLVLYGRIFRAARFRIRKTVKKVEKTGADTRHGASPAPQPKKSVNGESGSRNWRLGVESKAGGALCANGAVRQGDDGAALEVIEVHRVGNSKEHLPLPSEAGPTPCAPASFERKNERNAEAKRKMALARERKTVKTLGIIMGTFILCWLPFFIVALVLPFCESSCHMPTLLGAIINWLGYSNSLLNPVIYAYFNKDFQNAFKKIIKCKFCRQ

[8] = molecular target: 5-hydroxytryptamine receptor 2A (Homo sapiens) (UniProt P28223); assay: Agonist activity at human 5HT2A expressed in CHOK1 cells at 10 uM after 3 hrs by beta-arrestin recruitment assay; assay type: cell-based; conditions: CHO-K1
[9] = molecular target: T3, Sodium-dependent dopamine transporter (Rattus norvegicus, UniProt P23977); assay: Inhibition of DAT-mediated dopamine uptake in rat synaptosomes; assay type: subcellular, Brain; summary of the method: as §1
T3 sequence (P23977 whole entry): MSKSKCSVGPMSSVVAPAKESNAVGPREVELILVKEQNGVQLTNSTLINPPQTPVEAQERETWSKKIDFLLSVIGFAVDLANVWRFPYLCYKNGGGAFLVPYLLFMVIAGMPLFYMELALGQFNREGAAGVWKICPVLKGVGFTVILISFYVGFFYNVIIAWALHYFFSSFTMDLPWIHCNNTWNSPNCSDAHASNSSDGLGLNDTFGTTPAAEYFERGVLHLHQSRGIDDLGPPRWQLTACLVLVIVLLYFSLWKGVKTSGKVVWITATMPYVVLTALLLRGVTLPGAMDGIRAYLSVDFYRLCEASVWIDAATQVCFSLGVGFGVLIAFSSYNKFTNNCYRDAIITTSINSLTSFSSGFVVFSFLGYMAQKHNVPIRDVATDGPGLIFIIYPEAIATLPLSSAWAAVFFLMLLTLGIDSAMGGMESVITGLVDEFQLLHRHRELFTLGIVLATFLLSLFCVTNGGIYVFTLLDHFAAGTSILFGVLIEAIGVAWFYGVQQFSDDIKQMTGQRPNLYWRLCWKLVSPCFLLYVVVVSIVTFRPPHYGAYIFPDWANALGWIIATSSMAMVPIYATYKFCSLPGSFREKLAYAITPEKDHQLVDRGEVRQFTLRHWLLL

[10] = molecular target: T1, Sodium-dependent serotonin transporter; assay: Inhibition of SERT-mediated serotonin uptake in rat synaptosomes; assay type: subcellular, Brain; summary of the method: as §1
[11] = molecular target: T3, Sodium-dependent dopamine transporter; assay: Induction of DAT-mediated dopamine release in rat synaptosomes; assay type: subcellular, Brain; summary of the method: as §1

Compound | EC50 [1] | inhibition [2] | Activity [3] | Activity [4] | Activity [5] | Activity [6] | Activity [7] | Activity [8] | IC50 [9] | IC50 [10] | EC50 [11]
C[C@H](NC1CC1)C(=O)c1cccc(Cl)c1 | 562 nM | Active | Active | inactive | inactive | inactive | inactive | inactive | 294 nM | – | –
CC(NC1CC1)C(=O)c1ccc(Cl)c(Cl)c1 (centres undefined) | 356 nM | Active | Active | inactive | inactive | inactive | inactive | inactive | 425 nM | – | –
CCNC(C)C(=O)c1cccc(Cl)c1 (centres undefined) | – | Active | Active | inactive | inactive | inactive | inactive | inactive | 5920 nM | > 10000 nM | –
CC(NC1CC1)C(=O)c1cccc(Cl)c1 (centres undefined) | 1330 nM | Active | Active | inactive | inactive | inactive | inactive | inactive | 533 nM | – | –
CC(N)Cc1cccc(Cl)c1 (centres undefined) | – | Active | Active | inactive | inactive | inactive | inactive | inactive | – | – | –
CCCNC(C)C(=O)c1cccc(Cl)c1 (centres undefined) | – | Active | Active | inactive | inactive | inactive | inactive | inactive | 793 nM | > 10000 nM | –
CC(NC1CC1)C(=O)c1ccc(Cl)cc1 (centres undefined) | 1630 nM | Active | Active | inactive | inactive | inactive | inactive | inactive | 2010 nM | – | –
CCC(NC)C(=O)c1ccccc1 (centres undefined) | – | Active | Active | inactive | inactive | inactive | inactive | inactive | – | > 10000 nM | 411 nM
CNC(C)C(=O)c1cccc(Cl)c1 (centres undefined) | 410 nM | Active | Active | inactive | inactive | inactive | inactive | inactive | – | – | 46.8 nM
